Source: PubChem (several laboratories)
RAM network inh: blocks the yeast RAM network | AID 868 | S. cerevisiae dse1pr::URA3 reporter, 5-FOA growth OD615, 2 d; analog-sensitive cbk1-as2 kinase mutant strain | 190,000 compounds, 1.8% hits | inhibition, % at 50 µM;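 active means inhibition above a set limit, 3 SD over mean compound inhibition, cut at about 8.4% in these data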;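 further: 0% = DMSO-only wells with no growth and 100% = 10 µM 1-NA-PP1 full growth; inhibition rescues growth on 5-FOA so higher OD means more RAM inhibition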
Arbovirus inh: arbovirus infection inhibition; 200,000 compounds, 0.37% hits; arbovirus infection cell-based antiviral screen; inhibition, % at 10 µM; in the data active means inhibition above about 30%
ABCG2 inh: human ABCG2 inhibition, ABCB1 as counter-screen; Q9UNQ0; IgMXP3 cells, JC-1 efflux, flow cytometry; inhibition, % at 6.6 µM; 190,000 compounds, 0.1% hits; AID 1325;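 active means inhibition above 80%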;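 further: 0% = DMSO and 100% = nicardipine control wells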
Target sequence (Q9UNQ0 whole entry, looked up): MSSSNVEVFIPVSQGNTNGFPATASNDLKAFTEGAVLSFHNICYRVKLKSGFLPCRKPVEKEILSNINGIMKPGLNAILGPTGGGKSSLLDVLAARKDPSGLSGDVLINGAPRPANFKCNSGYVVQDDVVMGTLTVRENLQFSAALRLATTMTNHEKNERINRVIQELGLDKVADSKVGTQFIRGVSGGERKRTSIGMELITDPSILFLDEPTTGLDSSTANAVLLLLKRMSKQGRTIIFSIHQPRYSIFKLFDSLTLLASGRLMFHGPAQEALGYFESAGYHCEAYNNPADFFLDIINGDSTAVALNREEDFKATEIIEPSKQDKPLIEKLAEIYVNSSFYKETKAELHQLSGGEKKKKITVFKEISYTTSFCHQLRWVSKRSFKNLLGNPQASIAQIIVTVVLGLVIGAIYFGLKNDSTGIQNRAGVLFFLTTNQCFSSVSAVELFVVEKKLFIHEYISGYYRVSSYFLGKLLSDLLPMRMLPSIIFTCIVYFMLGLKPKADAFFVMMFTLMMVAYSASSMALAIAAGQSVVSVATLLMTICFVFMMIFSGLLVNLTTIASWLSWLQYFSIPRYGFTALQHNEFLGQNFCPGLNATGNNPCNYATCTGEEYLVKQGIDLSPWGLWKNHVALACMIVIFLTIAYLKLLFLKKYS
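System: two drug-resistant human cell lines, ABCG2 and ABCB1; controls: nicardipine high and DMSO low controls; times: 10 min exposure at 25 °C with rotation, no wash; detection: flow cytometry of retained JC-1 fluorescence; read-out basis: percent efflux inhibition, scaled nicardipine 100% to DMSO 0%; doses: one concentration, 6.6 µM final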
ABCB1 inh: blocks JC-1 efflux by human ABCB1 transporter; AID 1326; P08183; inhibition, % at 6.6 µM; 190,000 compounds, 0.067% hits; CCRF-Adr cells, flow cytometry; in the data active means inhibition above about 40%;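 further: 0% = vehicle and 100% = reference inhibitor; higher value means more JC-1 retained so stronger ABCB1 efflux block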
Starred values were filed as active, the others as inactive; x = no result shown. In the library only some 2.3% were active in any assay of this set; here they are far more common.

SMILES	RAM network inh	Arbovirus inh	ABCG2 inh	ABCB1 inh
Cc1cccc(NC(=S)NCCC(c2ccccc2)c2ccccc2)c1	7	-27	0	0
O=C(Nc1ccccc1N1CCN(C(=O)c2ccccc2)CC1)c1cc2ccccc2o1	8.5*	-6	59	19
CN(C)CCNC(=S)Nc1ccc(F)c(F)c1F	0	1	2	0
Cc1cc(/C=c2\sc3nc4ccccc4n3c2=O)c(C)n1-c1ccc(C(=O)O)cc1	4	37*	2	1
CCCCCn1c(=O)c(C(=O)OCC)c(O)c2ccccc21	9.0*	2	-4	-1
CNC(=O)c1ccc2c(c1)nnn2C	1	8	-3	x
COc1ccc(NC(=O)COc2ccc(C(=O)OCC(=O)N(C(C)C)C(C)C)cc2OC)cc1	1	16	6	1
COc1ccc2[nH]c(=O)c(CN(Cc3cccs3)C(=S)Nc3cccc(C)c3)cc2c1	10*	7	7	2
CNCCOc1ccccc1OC(C)C	0	0	6	0
CCOC(=O)CN(C(=O)CSc1nnc(-c2cccc(OC)c2)o1)c1ccc(F)cc1	6	2	2	1
Cc1ccc(NC(=O)CN(C)C(=O)/C=C/c2cccs2)cc1	3	7	4	0
CCC(=O)Nc1ccccc1C(=O)OCC(=O)c1ccc2ccccc2c1	10*	-19	1	0
CCC(C)NC(=O)c1c(N)n(/N=C/c2cccnc2)c2nc3ccccc3nc12 (stereo not drawn)	6	-7	3	2
Cc1cccc(OCCC(=O)Nc2ccc(S(=O)(=O)N3CCCC3)cc2)c1	4	-3	1	0
CN(C(=O)COC(=O)C(Cc1ccccc1)NC(=O)c1ccccc1)c1ccccc1 (stereo not drawn)	2	-1	17	2
CC(=O)Nc1ccc(NC(=O)CSc2nnc3c4ccccc4n(C)c3n2)cc1	8.5*	15	0	0
N#Cc1c(-c2ccco2)nc(SCC(=O)Nc2ccc(S(N)(=O)=O)cc2)[nH]c1=O	0	32*	9	3
COc1ccc(-c2csc(NC(=O)c3cccs3)c2C(=O)O)cc1OC	3	24	11	-1
Cc1ccc(-n2nnnc2SCC(=O)NC(C(=O)O)(c2ccccc2)c2ccccc2)cc1C	6	2	-1	0
CCOC(=O)c1c(-c2ccc(C)o2)csc1NC(=S)NC(=O)c1ccccc1Br	7	47*	-6	-6
Cn1c(=NC(=O)C2CC2)sc2cccc(F)c21	0	-3	2	0
COCCn1c(C)cc(C(=O)CSc2cc(C)c3ccc(OC)cc3n2)c1C	5	13	38	4
N#CC1=C(N)N2C(=C(C#N)C1c1cccc(Br)c1)Nc1ccccc12 (stereo not drawn)	8.9*	2	32	-1
CC(=O)c1ccc(N2CCN(C(=O)c3cc(-c4cccnc4)nc4ccc(Br)cc34)CC2)cc1	4	32*	1	1
COc1ccc(NS(=O)(=O)c2cc(NC(=O)[C@@H](NC(=O)c3ccccc3)C(C)C)ccc2C)cc1	8.6*	-16	0	0
SMILES	RAM network inh	Arbovirus inh	ABCG2 inh	ABCB1 inh
COc1cccc(C(=O)/C=C/c2ccc(SC)cc2)c1	9.2*	-7	3	0
Cc1nc(CSc2ccc(Cl)cc2)cc(NCc2ccccc2)n1	3	-12	2	0
COc1ccc(-c2csc(NC(=O)Cc3cccc4ccccc34)c2C(=O)O)cc1	3	47*	0	0
CCOc1ccc(CCNC(=O)c2cc3sccc3n2CC)cc1OCC	9.0*	-9	31	3
O=c1/c(=C/c2ccc(O)c([N+](=O)[O-])c2)sc2nc3ccccc3n12	1	30*	1	0
COc1ccc(/C=N/NC(=O)CSc2nnc(CCCc3ccc(OC)c(C)c3)o2)cc1	10*	-4	15	1
Cc1ccc(C)c(N(CC(=O)NC2CCCC2)C(=O)c2oc(C(C)(C)C)cc2C)c1	9.5*	-30	2	1
Cc1ccc(-n2cccc2/C=C2/C(=N)N3C(=NC2=O)SN=C3S(C)(=O)=O)cc1Cl	4	34*	-1	1
Cc1cccc2cc(C#N)c(NCCNC(=O)COc3ccccc3)nc12	10*	-1	2	0
CCc1ccc(CN(C)C(=O)c2cc(COc3c(F)cccc3F)on2)cc1	9.4*	5	1	1
COc1cc(C)nc(OCCNC(=O)COc2ccc(Cl)cc2Cl)n1	0	8	2	1
